Source: ChEMBL document CHEMBL1121601, “Synthesis and anxiolytic activity of a series of pyrazino[1,2-a][1,4]benzodiazepine derivatives” (J Med Chem, 1980)
The source made the active and inactive calls. The calls are words filed in the database; no cut-off is given here.

Columns and labels:
[1] = Compound was evaluated for in vitro inhibition of histamine activated adenylate cyclase in guinea pig cerebral cortex; type: functional, tissue-based, Cavia porcellus
Summary of the method: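 Cell-free vesicle preparation from guinea pig cerebral cortex, preincubated with [³H]adenine to label the endogenous ATP pool as [³H]ATP. Test agents were then assessed for blocking histamine activation of adenylate cyclase.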

[2] = organism: Rattus norvegicus; assay: Ability to inhibit the uptake of norepinephrine (NE) by crude synaptosomes from rat whole brain; type: functional
Summary of the method: (§1)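 Crude synaptosomes from rat whole brain, per Thornberg and Moore with minor changes. Incubated 5 or 15 min with L-[3H]norepinephrine (20 or 21.2 nM unless otherwise specified) or [3H]serotonin (9.2-14 nM unless otherwise specified). Test agents dissolved in ethanol; final ethanol 1% (v/v).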

[3] = organism: Rattus norvegicus; assay: Ability to inhibit the uptake of serotonin (5-HT) by crude synaptosomes from rat whole brain; type: functional; summary of the method: as §1
[4] = biological target: GABA-A receptor; anion channel; assay: Displacement of [3H]diazepam from GABA-A receptor in rat synaptosomal membranes; type: cell membranes, Membrane
Summary of the method: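 Test agents over a wide concentration range, triplicate tubes per concentration. […] IC50 for inhibition of specific binding read graphically.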

[5] = test system: Rattus norvegicus; assay: Ability to reduce the incidence of metrazole-induced seizures in rats (administered perorally or at standard dose of 30 mg/kg ); Inactive; type: functional, organism-based; set-up: dose 30 mg/kg
[6] = biological target: Tyrosine 3-monooxygenase (Rattus norvegicus) (UniProt P04177); assay: Compound was tested to block the inhibition of tyrosine hydroxylase by apomorphine at 1 uM
Summary of the method: (§2)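 Tyrosine hydroxylase in synaptosomes, run essentially per Bronaugh and co-workers. Percent prevention of apomorphine inhibition = (% control activity with compound + Apo − % control with Apo)/(% control with compound alone − % control with Apo) × 100.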

[7] = biological target: Tyrosine 3-monooxygenase (Rattus norvegicus) (UniProt P04177); assay: Compound was tested to block the inhibition of tyrosine hydroxylase by apomorphine at 10 uM; summary of the method: as §2

Chain of Tyrosine 3-monooxygenase (Rattus norvegicus) (P04177 whole entry): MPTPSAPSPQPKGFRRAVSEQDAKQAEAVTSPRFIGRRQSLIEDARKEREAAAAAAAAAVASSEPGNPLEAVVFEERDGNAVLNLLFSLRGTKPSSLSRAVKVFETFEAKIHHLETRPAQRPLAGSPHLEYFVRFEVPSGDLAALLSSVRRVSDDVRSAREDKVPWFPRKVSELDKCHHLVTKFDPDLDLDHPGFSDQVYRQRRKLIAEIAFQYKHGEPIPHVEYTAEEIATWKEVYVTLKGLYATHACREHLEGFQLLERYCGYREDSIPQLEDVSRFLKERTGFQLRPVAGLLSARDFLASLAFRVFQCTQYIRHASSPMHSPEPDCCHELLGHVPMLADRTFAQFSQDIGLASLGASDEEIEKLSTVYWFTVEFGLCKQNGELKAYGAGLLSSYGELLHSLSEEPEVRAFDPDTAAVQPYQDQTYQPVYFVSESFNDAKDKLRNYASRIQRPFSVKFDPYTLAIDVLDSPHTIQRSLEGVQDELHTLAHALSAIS

| SMILES | IC50 [1] [µM] | IC50 [2] [µM] | IC50 [3] [µM] | IC50 [4] [µM] | ED50 [5] | inhibition [6] [%] | inhibition [7] [%] |
| --- | --- | --- | --- | --- | --- | --- | --- |
| CN(C)CCCN1c2ccccc2CCc2ccc(Cl)cc21 [CLOMIPRAMINE] | 4.4 | 9.5 | 0.75 |  |  |  |  |
| CN1CCN2c3ccc(Cl)cc3C(c3ccccc3)=NCC2C1 (stereo not drawn) | 9 |  |  | 9 | inactive |  |  |
| CN1CCN2c3ccc(Cl)cc3C(c3ccccc3Cl)=NCC2C1 (stereo not drawn) | 30 | 30 | 45 | 0.8 |  |  |  |
| CN1CCN2c3ccc(Cl)cc3C(Cc3ccccc3)=NCC2C1 (stereo not drawn) | > 50 |  |  | > 100 | inactive |  |  |
| CN1CCN2c3ccc(Cl)c(-c4ccccc4)c3CNCC2C1 (stereo not drawn) | > 50 |  |  | > 100 | inactive |  |  |
| CN1C(=O)CN=C(c2ccccc2)c2cc(Cl)ccc21 |  |  |  |  |  | 23 |  |
| O=C(CCCN1CCC(O)(c2ccc(Cl)cc2)CC1)c1ccc(F)cc1 |  |  |  |  |  | 28 |  |
| CC1=NCC2CN(C)CCN2c2ccc(Cl)cc21 (stereo not drawn) | 5 |  |  | > 100 | inactive |  |  |
| CNCCCN1c2ccccc2CCc2ccccc21 [DESIPRAMINE] | 10.5 | 0.08 | 6.5 |  |  |  |  |
| CN1CCN2c3ccccc3Cc3ccccc3C2C1 (stereo not drawn) [MIANSERIN] | 0.19 | 36 | 35 |  |  |  |  |
| CN1CCN2c3ccc(Cl)cc3C(c3ccc(Cl)cc3)=NCC2C1 (stereo not drawn) | > 50 |  |  | > 100 | inactive |  | 10 |
| CC(=O)N1Cc2c(ccc(Cl)c2-c2ccccc2)N2CCN(C)CC2C1 (stereo not drawn) |  |  |  | > 100 | inactive |  |  |
